Source: ChEMBL document CHEMBL1949668, “Synthesis of new α aminophosphonate system bearing Indazole moiety and their biological activity” (2012)

Assays:
Klebsiella pneumoniae = experiment: Antibacterial activity Klebsiella pneumoniae at 40 ug/disc after 24 hrs by agar disc diffusion method; assay type: functional; conditions: for zone of inhibition at 40 µg/disc: read-out: IZ
Procedure, shortened: (§1)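 Agar disc diffusion. Strains were grown in Mueller Hinton broth for 18–24 h at 37 °C. The bacterial suspension was spread on Mueller Hinton agar, and dried loaded discs were placed on it once the plates were dry. Gentamycin and […] reference discs carried 40 mcg/disc from 1 mg/ml solutions. Plates were incubated 24 h at 37 °C, and clear inhibition zones were measured in mm.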

Staphylococcus aureus = experiment: Antibacterial activity Staphylococcus aureus at 40 ug/disc after 24 hrs by agar disc diffusion method; assay type: functional; conditions: read-out: IZ; procedure, shortened: as §1
Salmonella typhimurium = experiment: Antibacterial activity Salmonella Typhimurium at 40 ug/disc after 24 hrs by agar disc diffusion method; assay type: functional, Salmonella enterica subsp. enterica serovar Typhimurium; conditions: for zone of inhibition at 40 µg/disc: Salmonella enterica, read-out: IZ; procedure, shortened: as §1
Bacillus subtilis = experiment: Antibacterial activity Bacillus subtilis at 40 ug/disc after 24 hrs by agar disc diffusion method; assay type: functional; conditions: for zone of inhibition at 40 µg/disc: read-out: IZ; procedure, shortened: as §1
Escherichia coli = experiment: Antibacterial activity Escherichia coli at 40 ug/disc after 24 hrs by agar disc diffusion method; assay type: functional; conditions: read-out: IZ; procedure, shortened: as §1
Pseudomonas aeruginosa = experiment: Antibacterial activity Pseudomonas aeruginosa at 40 ug/disc after 24 hrs by agar disc diffusion method; assay type: functional; conditions: read-out: IZ; procedure, shortened: as §1

| Molecule | zone of inhibition at 40 µg/disc (Klebsiella pneumoniae) | zone of inhibition at 40 µg/disc (Staphylococcus aureus) | zone of inhibition at 40 µg/disc (Salmonella typhimurium) | zone of inhibition at 40 µg/disc (Bacillus subtilis) | zone of inhibition at 40 µg/disc (Escherichia coli) | zone of inhibition at 40 µg/disc (Pseudomonas aeruginosa) | inhibition zone (IZ) (Klebsiella pneumoniae) | inhibition zone (IZ) (Salmonella typhimurium; Salmonella enterica subsp. enterica serovar Typhimurium) | inhibition zone (IZ) (Bacillus subtilis) |
| --- | --- | --- | --- | --- | --- | --- | --- | --- | --- |
| CCOP(=O)(OCC)C(NNC(=O)c1nn(C)c2ccccc12)c1ccc(C(F)(F)F)cc1 (stereo not drawn) | 7 mm | 5 mm | 5 mm | 4 mm | 3 mm | 6 mm |  |  |  |
| CCOP(=O)(OCC)C(NNC(=O)c1nn(C)c2ccccc12)c1ccccc1 (stereo not drawn) | 3 mm | 2 mm | 2 mm | 5 mm | 0 mm | 1 mm |  |  |  |
| GENTAMICIN |  |  |  |  |  |  | 13 mm | 11 mm | 15 mm |
| NC[C@H]1O[C@H](O[C@H]2[C@H](O)[C@@H](O[C@H]3O[C@H](CO)[C@@H](O)[C@H](N)[C@H]3O)[C@H](N)C[C@@H]2N)[C@H](O)[C@@H](O)[C@@H]1O [KANAMYCIN] | 18 mm | 9 mm | 14 mm | 15 mm | 13 mm | 21 mm |  |  |  |
| CCOP(=O)(OCC)C(NNC(=O)c1nn(C)c2ccccc12)c1cccc(F)c1 (stereo not drawn) | 8 mm | 3 mm | 4 mm | 4 mm | 5 mm | 7 mm |  |  |  |
| CCOP(=O)(OCC)C(NNC(=O)c1nn(C)c2ccccc12)c1ccccc1Br (stereo not drawn) | 2 mm | 1 mm | 3 mm | 7 mm | 1 mm | 4 mm |  |  |  |
